Experimental findings from ChEMBL document CHEMBL1795275, “Substituted benzoxazinones as potent positive allosteric AMPA receptor modulators: part II” (Bioorg Med Chem Lett, 2011) are described below.

Assay [1] is filed under the species Rattus norvegicus. The experiment in a line: Positive allosteric modulation of AMPA receptor in rat embryonic hippocampal neurons assessed as concentration required to double glutamate-induced steady-state current by patch clamp electrophysiology assay. The note with it: Hippocampus. On the technique in general: Patch clamp records ionic current or voltage across a cell membrane.

Assay [2] is filed under the species Rattus norvegicus. The experiment in a line: Positive allosteric modulation of AMPA receptor in rat hippocampal slices assessed as increase of fEPSP-induced current amplitude at 3 uM. Format: tissue-based. The note with it: Hippocampus. An outline of the steps:
(§1)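 Field recordings in in vitro hippocampal slices. Result is the percent rise in fEPSP amplitude, measured at the stated compound concentration.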

A short description of assay [3]: Displacement of [3H]-AMPAKINE from AMPA receptor in rat forebrain cell membranes. Further details: species or system Membrane.
For assay [4], the species on record is Rattus norvegicus. Nature of the assay: Positive allosteric modulation of AMPA receptor in rat hippocampal slices assessed as increase of fEPSP-induced current amplitude at 10 uM. Format: tissue-based. The settings on record: Hippocampus. A digest of the protocol: as §1
Assay [5] is filed under the species Rattus norvegicus. The experiment in a line: Ratio of compound to CX614 for AMPA receptor in rat embryonic hippocampal neurons assessed as concentration required to double glutamate-induced steady-state current. The settings on record: Hippocampus.
Assay [6] is filed under the species Rattus norvegicus. The experiment in a line: Positive allosteric modulation of AMPA receptor in rat hippocampal slices assessed as increase of fEPSP-induced current amplitude at 1 uM. It counts as tissue-based. The settings on record: Hippocampus. A digest of the protocol:
as §1

The species entered for assay [7] is Rattus norvegicus. The experiment in a line: Positive allosteric modulation of AMPA receptor in rat hippocampal slices assessed as increase of fEPSP-induced current amplitude at 30 uM. It counts as tissue-based. The settings on record: Hippocampus. An outline of the steps: as §1

Each structure is given as a SMILES string. pKi: −log10 of the molar value. A value given as a limit tells only on which side of the number the result lay.

In general, pKi refers to the negative decadic logarithm of the Ki, by convention in mol/L. A high value points to a small Ki.

For `O=C1c2cc3c(cc2OCN1Cc1ccccc1)C(=O)N1CCCC1O3` (configuration not stated), the CD in the assay listed under Rattus norvegicus [1] worked out at 6 µM.
In the case of `N#Cc1ccnn1CCN1COc2cc3c(cc2C1=O)OC1CCCN1C3=O` (configuration not stated), in the assay filed under Rattus norvegicus [1], the CD was 0.045 µM. Also, the Activity in the assay listed under Rattus norvegicus [2] worked out at 16%. The compound further had a pKi in assay [3] of 4.66.
Regarding `O=C1c2cc3c(cc2OCN1CCn1cc(Br)cn1)C(=O)N1CCCC1O3` (configuration not stated), the CD in the assay filed under Rattus norvegicus [1] came to 0.02 µM. The Activity in the assay filed under Rattus norvegicus [2] amounted to 32%. In addition, in assay [3], the pKi was 5.60.
As for `O=C1c2cc3c(cc2OCN1CCc1ccsc1)C(=O)N1CCCC1O3` (configuration not stated), in the assay filed under Rattus norvegicus [1], the CD was found to be 0.02 µM. Moreover, the Activity in the assay listed under Rattus norvegicus [2] turned out to be 15%. The same compound showed a negative-log Ki (pKi) in assay [3] of 6.57.
Consider `N#CNCCN1COc2cc3c(cc2C1=O)OC1CCCN1C3=O` (configuration not stated), for which the CD in the assay filed under Rattus norvegicus [1] turned out to be 1.8 µM. Besides, the Activity in the assay filed under Rattus norvegicus [4] is 2%. The pKi in assay [3] was 4.29.
For `CN(CCCN1COc2cc3c(cc2C1=O)OC1CCCN1C3=O)S(C)(=O)=O` (configuration not stated), in that order: 0.33 µM, 9% and 4.47.
Take `O=C1c2cc3c(cc2OCN1CCc1ccon1)C(=O)N1CCCC1O3` (configuration not stated): in the assay listed under Rattus norvegicus [1], the CD came out at 0.4 µM. Besides, the Activity in the assay filed under Rattus norvegicus [2] worked out at 4%. In assay [3], the negative-log Ki (pKi) was 4.39.
`O=C1c2cc3c(cc2OCN1CCc1cccnc1)C(=O)N1CCCC1O3` (configuration not stated): the CD in the assay listed under Rattus norvegicus [1] is 0.2 µM. Also, the Activity in the assay filed under Rattus norvegicus [2] was found to be 15%. The same compound had a pKi in assay [3] of 5.18.
Regarding `O=C1c2cc3c(cc2OCN1CCO)C(=O)N1CCCC1O3` (configuration not stated), in the assay listed under Rattus norvegicus [1], the CD is 1.3 µM. Further, the pKi in assay [3] is 4.48.
Take `O=C1c2cc3c(cc2OCN1CCn1cccn1)C(=O)N1CCCC1O3` (configuration not stated): the CD in the assay listed under Rattus norvegicus [1] amounted to 0.064 µM. In addition, the Activity in the assay filed under Rattus norvegicus [2] stood at 15%. The pKi in assay [3] was 5.29.
As to `O=C1c2cc3c(cc2OCN1CCc1cccs1)C(=O)N1CCCC1O3` (configuration not stated), in the assay listed under Rattus norvegicus [1], the CD came out at 0.032 µM. This compound showed a pKi in assay [3] of 5.70.
Regarding `N#CSCCN1COc2cc3c(cc2C1=O)OC1CCCN1C3=O` (configuration not stated), in the assay filed under Rattus norvegicus [1], the CD came to 0.06 µM. Also, the Activity in the assay filed under Rattus norvegicus [2] turned out to be 7%. This compound gave a negative-log Ki (pKi) in assay [3] of 6.00.
For `O=C1c2cc3c(cc2OCN1CCc1cc(F)cc(F)c1)C(=O)N1CCCC1O3` (configuration not stated), the CD in the assay listed under Rattus norvegicus [1] is 0.005 µM. In addition, in the assay listed under Rattus norvegicus [2], the Activity is 16%. This compound had a pKi in assay [3] of 6.52. The Ratio in the assay listed under Rattus norvegicus [5] turned out to be 460.
In the case of `N#CCN1COc2cc3c(cc2C1=O)OC1CCCN1C3=O` (configuration not stated), in the assay filed under Rattus norvegicus [1], the CD was found to be 0.5 µM. For the same compound, in the assay listed under Rattus norvegicus [4], the Activity is 10%. In assay [3], this compound showed a negative-log Ki (pKi) of 4.77.
In the case of `O=C1c2cc3c(cc2OCN1CCc1cccc(F)c1)C(=O)N1CCCC1O3` (configuration not stated), the CD in the assay filed under Rattus norvegicus [1] was determined as 0.011 µM. In addition, the Activity in the assay listed under Rattus norvegicus [2] turned out to be 16%. Further, in assay [3], the negative logarithm of the Ki (pKi) is 6.30.
Turning to `O=C1c2cc3c(cc2OCN1CCn1cc([N+](=O)[O-])cn1)C(=O)N1CCCC1O3` (configuration not stated), the CD in the assay listed under Rattus norvegicus [1] stood at 0.0065 µM. Further, the Activity in the assay filed under Rattus norvegicus [6] came out at 29%. In addition, the pKi in assay [3] was 6.62.
On to `O=C1c2cc3c(cc2OCN1CCc1c[nH]cn1)C(=O)N1CCCC1O3` (configuration not stated), for which the CD in the assay listed under Rattus norvegicus [1] was 5.1 µM. This compound also had a negative-log Ki (pKi) in assay [3] of 3.65.
For `[N-]=[N+]=NCCN1COc2cc3c(cc2C1=O)OC1CCCN1C3=O` (configuration not stated), in the assay listed under Rattus norvegicus [1], the CD is 0.08 µM. Also, in the assay listed under Rattus norvegicus [2], the Activity is 16%. The same compound had a pKi in assay [3] of 5.23.
In the case of `C[C@@H]1CN2C(=O)c3cc4c(cc3O[C@H]2O1)OCO4`, in the assay filed under Rattus norvegicus [1], the CD turned out to be 200 µM.
With `O=C1c2cc3c(cc2OCN1CCn1ccnn1)C(=O)N1CCCC1O3` (configuration not stated), the CD in the assay listed under Rattus norvegicus [1] was 0.16 µM. Further, the Activity in the assay filed under Rattus norvegicus [6] worked out at 8%. The same compound had a pKi in assay [3] of 5.29.
On to `NC(=S)c1cccc(CCN2COc3cc4c(cc3C2=O)OC2CCCN2C4=O)c1` (configuration not stated), for which the CD in the assay filed under Rattus norvegicus [1] was found to be 0.4 µM. Moreover, the Activity in the assay listed under Rattus norvegicus [4] worked out at 5%.
Turning to `O=C1c2cc3c(cc2OCN1CCc1ccc(F)cc1)C(=O)N1CCCC1O3` (configuration not stated), the CD in the assay listed under Rattus norvegicus [1] was 1.2 µM. In addition, the Activity in the assay listed under Rattus norvegicus [7] is 6%.
As to `O=C1c2cc3c(cc2OCN1CCc1ccc(Cl)cc1)C(=O)N1CCCC1O3` (configuration not stated), in the assay filed under Rattus norvegicus [1], the CD is greater than 40 µM.
`O=C1c2cc3c(cc2OCN1CCc1ccccc1Cl)C(=O)N1CCCC1O3` (configuration not stated): the CD in the assay filed under Rattus norvegicus [1] was determined as 7.1 µM.
As for `O=C1c2cc3c(cc2OCN1CCc1cccc(Cl)c1)C(=O)N1CCCC1O3` (configuration not stated), in the assay listed under Rattus norvegicus [1], the CD came to 0.02 µM. The Activity in the assay listed under Rattus norvegicus [7] is 7%. Besides, in assay [3], the negative logarithm of the Ki (pKi) was 5.74.
As to `COCCN1COc2cc3c(cc2C1=O)OC1CCCN1C3=O` (configuration not stated), the CD in the assay filed under Rattus norvegicus [1] was 1.2 µM. The Activity in the assay filed under Rattus norvegicus [4] stood at 14%. For the same compound, the pKi in assay [3] was 4.39.
As to `O=C1c2cc3c(cc2OCN1CCc1cccc(C(F)(F)F)c1)C(=O)N1CCCC1O3` (configuration not stated), in the assay filed under Rattus norvegicus [1], the CD worked out at 0.2 µM. In addition, the Activity in the assay filed under Rattus norvegicus [7] amounted to 1%. For the same compound, the pKi in assay [3] was 5.60.
For `CN(CCN1COc2cc3c(cc2C1=O)OC1CCCN1C3=O)S(C)(=O)=O` (configuration not stated), the CD in the assay filed under Rattus norvegicus [1] was 0.38 µM. Besides, the Activity in the assay listed under Rattus norvegicus [4] was determined as 8%. The same compound gave a pKi in assay [3] of 4.51.
Consider `O=C1c2cc3c(cc2OCN1CCc1ccccc1F)C(=O)N1CCCC1O3` (configuration not stated), for which the CD in the assay listed under Rattus norvegicus [1] was determined as 5.4 µM. The compound further gave a pKi in assay [3] of 4.44.
As to `O=C1c2cc3c(cc2OCN1CCc1cccc([N+](=O)[O-])c1)C(=O)N1CCCC1O3` (configuration not stated), the CD in the assay listed under Rattus norvegicus [1] stood at 0.015 µM. Also, the Activity in the assay listed under Rattus norvegicus [2] was found to be 8%. In addition, the pKi in assay [3] was 5.44.
